In brackets after ≈: the same amount, converted by molar mass.
Assays:
Format in all cases: physicochemical
[1] = Solubility of the compound in 5 % PEG3350 by UV/visible spectroscopy
In short: (§1)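 The compound was diluted from a 10 mM aqueous stock of its HCl salt into 10 mM citrate-phosphate buffer, pH 6.5, containing the organic solvent at the stated % (v/v). Samples were centrifuged, and soluble material was read by UV absorbance at 252 nm. The pellet was resuspended in pure solvent and read as a check. Values are the mean of four independent measurements.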

[2] = Solubility of the compound in 10 % DMSO by UV/visible spectroscopy; in short: as §1
[3] = Solubility of the compound in 2.5 % DMSO by UV/visible spectroscopy; in short: as §1
[4] = Solubility of the compound in 2.5 % MeOH by UV/visible spectroscopy; in short: as §1
[5] = Solubility of the compound in 10 % PEG5000 by UV/visible spectroscopy; in short: as §1
[6] = Solubility of the compound in 2.5 % DMF by UV/visible spectroscopy; in short: as §1
[7] = Solubility of the compound in 10 % DMF by UV/visible spectroscopy; in short: as §1
[8] = Solubility of the compound in 10 % MeOH by UV/visible spectroscopy; in short: as §1
[9] = Solubility of the compound in 5 % PEG5000 by UV/visible spectroscopy; in short: as §1
[10] = Solubility of the compound in 5 % DMF by UV/visible spectroscopy; in short: as §1
[11] = Solubility of the compound in 10 % glycerol by UV/visible spectroscopy; in short: as §1
[12] = Solubility of the compound in citrate-phosphate buffer at pH 6.5
In short: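 The compound was diluted from a 10 mM aqueous stock (pH about 1) into 10 mM citrate-phosphate buffer, pH 6.5, with no organic cosolvent. After centrifugation, soluble material was quantified by UV absorbance at 252 nm. The resuspended precipitate was also measured. Values are the mean of four independent measurements.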

[13] = Solubility of the compound in 10 % PEG3350 by UV/visible spectroscopy; in short: as §1
[14] = Solubility of the compound in 5 % MeOH by UV/visible spectroscopy; in short: as §1
[15] = Solubility of the compound in 5 % glycerol by UV/visible spectroscopy; in short: as §1
[16] = Solubility of the compound in 5 % DMSO by UV/visible spectroscopy; in short: as §1
[17] = Solubility of the compound in 2.5 % glycerol by UV/visible spectroscopy; in short: as §1
[18] = Solubility of the compound in 2.5 % PEG5000 by UV/visible spectroscopy; in short: as §1

Molecule `Cc1cc2occ(CN(C)CCN(C)Cc3cn(-c4cccc(C(F)(F)F)c4)c4ccccc34)c(=O)c2cc1C` has a solubility [1] of 84 µM (≈ 46 µg/mL), a solubility [2] of 79 µM (≈ 43.3 µg/mL) and a solubility [3] of 33 µM (≈ 18.1 µg/mL). For the same molecule, the solubility [4] was 37 µM (≈ 20.3 µg/mL), the solubility [5] was over 100 µM and the solubility [6] was 35 µM (≈ 19.2 µg/mL). The solubility [7] was 82 µM (≈ 44.9 µg/mL), the solubility [8] was 83 µM (≈ 45.5 µg/mL) and the solubility [9] was 97 µM (≈ 53.1 µg/mL). The solubility [10] was 58 µM (≈ 31.8 µg/mL), the solubility [11] was 28 µM (≈ 15.3 µg/mL) and the solubility [12] was 10 µM (≈ 5.48 µg/mL). It also gave a solubility [13] of 96 µM (≈ 52.6 µg/mL), a solubility [14] of 58 µM (≈ 31.8 µg/mL) and a solubility [15] of 19 µM (≈ 10.4 µg/mL). It also gave a solubility [16] of 52 µM (≈ 28.5 µg/mL), a solubility [17] of 15 µM (≈ 8.21 µg/mL) and a solubility [18] of 90 µM (≈ 49.3 µg/mL).
